The text below walks through data of ChEMBL document CHEMBL1139475, “Structural, mutagenic, and kinetic analysis of the binding of substrates and inhibitors of human phenylethanolamine N-methyltransferase” (J Med Chem, 2005).

The nature of data set [1]: Binding affinity to human PNMT-S-adenosyl-L-methionine complex.
The target of data set [2] is T1, Phenylethanolamine N-methyltransferase (Homo sapiens, UniProt P11086).
T1 sequence (P11086 whole entry): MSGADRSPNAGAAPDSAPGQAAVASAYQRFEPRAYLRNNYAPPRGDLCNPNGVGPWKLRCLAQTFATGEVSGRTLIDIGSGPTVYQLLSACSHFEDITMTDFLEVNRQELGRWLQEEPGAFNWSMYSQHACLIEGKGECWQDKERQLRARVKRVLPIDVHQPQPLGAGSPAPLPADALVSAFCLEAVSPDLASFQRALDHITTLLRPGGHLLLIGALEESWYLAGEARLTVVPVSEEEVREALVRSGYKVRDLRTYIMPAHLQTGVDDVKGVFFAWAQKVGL
In words: Binding affinity to human free PNMT.

Data set [3] concerns the target Phenylethanolamine N-methyltransferase (Homo sapiens, UniProt P11086, K57A). In words: (§1) Activity of human PNMT K57A mutant assessed as phenylethanolamine methylation. The method in brief:
(§2)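 C-terminally His6-tagged human PNMT mutants made by site-directed mutagenesis, expressed in E. coli BL21(DE3)-pLysS, and purified by Ni affinity then gel filtration. Steady-state kinetics used 50 mM potassium phosphate pH 8.0 with [3H]-AdoMet and phenylethanolamine, each varied between 0.3 and 3 × Km. Incubation was 30 min at 30 °C, quenched with borate pH 10, extracted into toluene/isoamyl alcohol, and counted by scintillation.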

For data set [4], the target named is Phenylethanolamine N-methyltransferase (Homo sapiens, UniProt P11086, D267A). In words: Activity of human PNMT D267A mutant assessed as phenylethanolamine methylation.
In data set [5] the target is Phenylethanolamine N-methyltransferase (Homo sapiens, UniProt P11086, V53A). The data set is described as follows: (§3) Activity of human PNMT V53A mutant assessed as phenylethanolamine methylation. Summed up:
as §2

Data set [6] deals with Phenylethanolamine N-methyltransferase (Homo sapiens, UniProt P11086, D267N). The data set is described as follows: (§4) Activity of human PNMT D267N mutant assessed as phenylethanolamine methylation. The method in brief:
as §2

The target of data set [7] is T1, Phenylethanolamine N-methyltransferase. In words: Activity of human wild type PNMT assessed as phenylethanolamine methylation.
Data set [8] concerns the target Phenylethanolamine N-methyltransferase (Homo sapiens, UniProt P11086, E219A). The data set is described as follows: (§5) Activity of human PNMT E219A mutant assessed as phenylethanolamine methylation. Summed up: as §2
Substrate in data set [9]: C[S+](CC[C@H](N)C(=O)[O-])C[C@H]1O[C@@H](n2cnc3c(N)ncnc32)[C@H](O)[C@@H]1O
Described as §3. The method in brief: as §2

Substrate in data set [10]: NCC(O)c1ccc(Cl)c(Cl)c1
The description is as §3. Summed up:
as §2

Substrate in data set [11]: C[S+](CC[C@H](N)C(=O)[O-])C[C@H]1O[C@@H](n2cnc3c(N)ncnc32)[C@H](O)[C@@H]1O
The description is as §5. Summed up:
as §2

Substrate in data set [12]: NCC(O)c1ccc(Cl)c(Cl)c1
The description is as §5. Summed up:
as §2

Substrate in data set [13]: C[S+](CC[C@H](N)C(=O)[O-])C[C@H]1O[C@@H](n2cnc3c(N)ncnc32)[C@H](O)[C@@H]1O
The note with it: Homo sapiens.

Substrate in data set [14]: NCC(O)c1ccc(Cl)c(Cl)c1
The conditions noted are these: Homo sapiens.

Substrate in data set [15]: C[S+](CC[C@H](N)C(=O)[O-])C[C@H]1O[C@@H](n2cnc3c(N)ncnc32)[C@H](O)[C@@H]1O
The description is as §1. The method in brief:
as §2

Substrate in data set [16]: NCC(O)c1ccc(Cl)c(Cl)c1
Described as §1. The method in brief:
as §2

Substrate in data set [17]: C[S+](CC[C@H](N)C(=O)[O-])C[C@H]1O[C@@H](n2cnc3c(N)ncnc32)[C@H](O)[C@@H]1O
Described as §4. The method in brief: as §2

Substrate in data set [18]: NCC(O)c1ccc(Cl)c(Cl)c1
The description is as §4. The method in brief:
as §2

Substrate in data set [19]: C[S+](CC[C@H](N)C(=O)[O-])C[C@H]1O[C@@H](n2cnc3c(N)ncnc32)[C@H](O)[C@@H]1O
The note with it: Homo sapiens. This is another data set of the same source.

Substrate in data set [20]: NCC(O)c1ccc(Cl)c(Cl)c1
The note with it: Homo sapiens. This is another data set of the same source.

With `CC(N)c1cccc(Cl)c1Cl` (stereo not given), the Ki (commonly the equilibrium dissociation constant of an inhibitor or competing ligand from its target) worked out at 0.072 µM in [1] and 1.33 µM in [2].
On to `C[S+](CC[C@H](N)C(=O)[O-])C[C@H]1O[C@@H](n2cnc3c(N)ncnc32)[C@H](O)[C@@H]1O` (stereo not given in full) [ADEMETIONINE], for which the Kd (usually the equilibrium constant for the complex coming apart) was found to be 10.7 µM in data set [3]; 11 µM in [4]; 7.1 µM in data set [5]; 7.5 µM in [6]; 4.8 µM in [7]; 7.5 µM in [8].

B1: Phenylethanolamine N-methyltransferase (Homo sapiens), P11086 V53A (protein)
chain: MSGADRSPNAGAAPDSAPGQAAVASAYQRFEPRAYLRNNYAPPRGDLCNPNGAGPWKLRCLAQTFATGEVSGRTLIDIGSGPTVYQLLSACSHFEDITMTDFLEVNRQELGRWLQEEPGAFNWSMYSQHACLIEGKGECWQDKERQLRARVKRVLPIDVHQPQPLGAGSPAPLPADALVSAFCLEAVSPDLASFQRALDHITTLLRPGGHLLLIGALEESWYLAGEARLTVVPVSEEEVREALVRSGYKVRDLRTYIMPAHLQTGVDDVKGVFFAWAQKVGL
Consider B1, for which the Michaelis-Menten constant (Km) – broadly, the concentration of substrate that gives half-maximal velocity – turned out to be 9.6 µM in data set [9] and 1630 µM in [10].

B2: Phenylethanolamine N-methyltransferase (Homo sapiens), P11086 E219A (protein)
chain: MSGADRSPNAGAAPDSAPGQAAVASAYQRFEPRAYLRNNYAPPRGDLCNPNGVGPWKLRCLAQTFATGEVSGRTLIDIGSGPTVYQLLSACSHFEDITMTDFLEVNRQELGRWLQEEPGAFNWSMYSQHACLIEGKGECWQDKERQLRARVKRVLPIDVHQPQPLGAGSPAPLPADALVSAFCLEAVSPDLASFQRALDHITTLLRPGGHLLLIGALEASWYLAGEARLTVVPVSEEEVREALVRSGYKVRDLRTYIMPAHLQTGVDDVKGVFFAWAQKVGL
B2: the Km in data set [11] stood at 7.1 µM; in data set [12], 580 µM.

B3: Phenylethanolamine N-methyltransferase (Homo sapiens), P11086 D267A (protein)
chain: MSGADRSPNAGAAPDSAPGQAAVASAYQRFEPRAYLRNNYAPPRGDLCNPNGVGPWKLRCLAQTFATGEVSGRTLIDIGSGPTVYQLLSACSHFEDITMTDFLEVNRQELGRWLQEEPGAFNWSMYSQHACLIEGKGECWQDKERQLRARVKRVLPIDVHQPQPLGAGSPAPLPADALVSAFCLEAVSPDLASFQRALDHITTLLRPGGHLLLIGALEESWYLAGEARLTVVPVSEEEVREALVRSGYKVRDLRTYIMPAHLQTGVADVKGVFFAWAQKVGL
For B3, the Km in data set [13] came to 2.4 µM; in data set [14], 2050 µM.

B4: Phenylethanolamine N-methyltransferase (Homo sapiens), P11086 K57A (protein)
chain: MSGADRSPNAGAAPDSAPGQAAVASAYQRFEPRAYLRNNYAPPRGDLCNPNGVGPWALRCLAQTFATGEVSGRTLIDIGSGPTVYQLLSACSHFEDITMTDFLEVNRQELGRWLQEEPGAFNWSMYSQHACLIEGKGECWQDKERQLRARVKRVLPIDVHQPQPLGAGSPAPLPADALVSAFCLEAVSPDLASFQRALDHITTLLRPGGHLLLIGALEESWYLAGEARLTVVPVSEEEVREALVRSGYKVRDLRTYIMPAHLQTGVDDVKGVFFAWAQKVGL
As for B4, the Km in data set [15] was 11.7 µM; in [16], 1310 µM.

B5: Phenylethanolamine N-methyltransferase (Homo sapiens), P11086 D267N (protein)
chain: MSGADRSPNAGAAPDSAPGQAAVASAYQRFEPRAYLRNNYAPPRGDLCNPNGVGPWKLRCLAQTFATGEVSGRTLIDIGSGPTVYQLLSACSHFEDITMTDFLEVNRQELGRWLQEEPGAFNWSMYSQHACLIEGKGECWQDKERQLRARVKRVLPIDVHQPQPLGAGSPAPLPADALVSAFCLEAVSPDLASFQRALDHITTLLRPGGHLLLIGALEESWYLAGEARLTVVPVSEEEVREALVRSGYKVRDLRTYIMPAHLQTGVNDVKGVFFAWAQKVGL
For B5, the Km in [17] turned out to be 7.1 µM; in data set [18] it was 1640 µM.

B6: Phenylethanolamine N-methyltransferase (Homo sapiens), P11086 (protein)
chain: MSGADRSPNAGAAPDSAPGQAAVASAYQRFEPRAYLRNNYAPPRGDLCNPNGVGPWKLRCLAQTFATGEVSGRTLIDIGSGPTVYQLLSACSHFEDITMTDFLEVNRQELGRWLQEEPGAFNWSMYSQHACLIEGKGECWQDKERQLRARVKRVLPIDVHQPQPLGAGSPAPLPADALVSAFCLEAVSPDLASFQRALDHITTLLRPGGHLLLIGALEESWYLAGEARLTVVPVSEEEVREALVRSGYKVRDLRTYIMPAHLQTGVDDVKGVFFAWAQKVGL
B6: the Km was 1.2 µM in [19] and 100 µM in [20].
